{"data": "Published values from different studies", "BRAF": "Serine/threonine-protein kinase B-raf (BRAF, Homo sapiens, UniProt P15056)", "BRAF V600E": "Serine/threonine-protein kinase B-raf (BRAF, Homo sapiens, UniProt P15056, V600E)", "note": "Protocols differ between the studies behind these lines."}
{"target": "BRAF", "observed": "cell-free assay", "concentration": "1 µM", "endpoint": "remaining signal", "value": "92%", "SMILES": "C#Cc1cnc(Nc2ccnc(CO)c2)nc1Nc1ccccc1S(C)(=O)=NC#N (centres unmarked)"}
{"target": "BRAF V600E", "observed": "enzyme activity", "action": "inhibitor", "concentration": "1 µM", "endpoint": "inhibition", "value": "0%", "SMILES": "CO[C@@H]1[C@H](N(C)C(=O)c2ccccc2)C[C@H]2O[C@]1(C)n1c3ccccc3c3c4c(c5c6ccccc6n2c5c31)C(=O)NC4"}
{"target": "BRAF V600E", "observed": "cell-free assay", "concentration": "1 µM", "endpoint": "remaining signal", "value": "100%", "SMILES": "COc1ccc2oc(-c3ccc4nc(N)oc4c3)c/c(=N\\c3ccccc3NC(=O)CCN)c2c1"}
{"target": "BRAF", "observed": "binding", "technique": "competition with immobilised ligand", "concentration": "1 µM", "endpoint": "remaining binding", "value": "0.4%", "SMILES": "Cc1ccc(NC(=O)c2ccnc(C(F)(F)F)c2)cc1-c1cc(OCCO)nc(N2CCOCC2)c1"}
{"target": "BRAF", "observed": "binding", "concentration": "0.1 µM", "endpoint": "remaining binding", "value": "94%", "SMILES": "C1=C/COCc2cc(ccc2OCCN2CCCC2)Nc2nccc(n2)-c2cccc(c2)COC/1"}
{"target": "BRAF", "observed": "binding", "technique": "competition with immobilised ligand", "concentration": "0.5 µM", "endpoint": "remaining binding", "value": "97%", "SMILES": "CCCCC(=O)Nc1ccc(-c2ccc3ncn(CCC)c(=O)c3c2)cn1"}
{"target": "BRAF", "observed": "enzyme activity", "action": "inhibitor", "concentration": "1 µM", "endpoint": "inhibition", "value": "0%", "SMILES": "C=CC(=O)N1CCC([C@@H]2CCNc3c(C(N)=O)c(-c4ccc(Oc5ccccc5)cc4)nn32)CC1"}
{"target": "BRAF", "observed": "enzyme activity", "action": "inhibitor", "technique": "ADP detection", "concentration": "3.333 µM", "endpoint": "inhibition", "value": "101%", "SMILES": "Cc1cc2c(C(N)=O)c(N)n(-c3c(C)ccc(O)c3C)c2nc1C"}
{"target": "BRAF V600E", "observed": "binding", "concentration": "1 µM", "endpoint": "remaining binding", "value": "85%", "SMILES": "CN1CCN(C(=O)c2ccc(NC(=O)Nc3ccc(N(C)c4ccnc(Nc5ccc(CS(C)(=O)=O)cc5)n4)cc3)cc2)CC1"}
{"target": "BRAF V600E", "observed": "cell-free assay", "technique": "competition with immobilised ligand", "concentration": "25 µM", "endpoint": "remaining binding", "value": "100%", "SMILES": "N#Cc1ccc(NC(=O)Nc2ccccc2)cc1"}
{"target": "BRAF", "observed": "enzyme activity", "action": "inhibitor", "concentration": "1 µM", "endpoint": "inhibition", "value": "43%", "SMILES": "CC#CC(=O)N1CCC[C@H]1c1nc(-c2ccc(C(=O)Nc3ccccn3)cc2)c2c(N)nccn12"}
{"target": "BRAF", "observed": "binding", "technique": "competition with immobilised ligand", "concentration": "1 µM", "endpoint": "remaining binding", "value": "86%", "SMILES": "COc1ccc2[nH]c3c4[nH]c5ccc(OC)cc5c4c4c(c3c2c1)C(=O)NC4=O"}
{"target": "BRAF V600E", "observed": "enzyme activity", "action": "inhibitor", "concentration": "1 µM", "endpoint": "inhibition", "value": "61%", "SMILES": "C=CC(=O)N1CCC[C@@H](n2nc(-c3ccc(Oc4ccccc4)cc3)c3c(N)ncnc32)C1"}
{"target": "BRAF V600E", "observed": "cell-free assay", "concentration": "1 µM", "endpoint": "remaining signal", "value": "82%", "SMILES": "C[C@H]1CC[C@H](n2c3cnccc3c3cnc(Nc4ccc5c(n4)CCN(C(=O)CO)C5)nc32)CC1"}
